In brackets after ≈: the same amount, converted by molar mass. Activity calls are given as the source filed them. The calls are words filed in the database; no cut-off is given here.
Columns and labels:
Staphylococcus aureus [1] = experiment: Antibacterial activity against Staphylococcus aureus NCTC 4163 after 18 hrs by serial agar dilution method; type: functional; settings: NCTC 4163, 18 h
In short: (§1)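 MIC by twofold serial agar dilution in Mueller–Hinton II agar per CLSI, run only for compounds that gave an inhibition zone in disc assay. Compounds dissolved in DMSO, tested at 3.125–400 µg/ml in agar. Final inoculum 10^4 CFU/ml. […] DMSO control included.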

Pseudomonas aeruginosa [2] = experiment: Antibacterial activity against Pseudomonas aeruginosa ATCC 27853 at 400 ug/disc after 18 hrs by disc diffusion assay; type: functional, organism-based
In short: (§2)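 Disc diffusion on Mueller–Hinton II agar per CLSI guidelines. Compound in ethanol applied to 9 mm filter paper discs at 400 µg per disc, then dried and placed on the agar surface. Growth inhibition zone diameter read after 18 h at 35 °C.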

Staphylococcus aureus [3] = experiment: Antibacterial activity against Staphylococcus aureus NCTC 4163 at 400 ug/disc after 18 hrs by disc diffusion assay; type: functional; settings: NCTC 4163, 18 h, read-out: IZ; in short: as §2
Pseudomonas aeruginosa [4] = experiment: Antibacterial activity against Pseudomonas aeruginosa NCTC 6749 at 400 ug/disc after 18 hrs by disc diffusion assay; type: functional, organism-based; in short: as §2
Candida albicans [5] = experiment: Antifungal activity against Candida albicans ATCC 10231 after 24 hrs by serial agar dilution method; type: functional; settings: ATCC 10231, 24 h
In short: (§3)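 Yeast MIC by twofold serial agar dilution on RPMI agar with 2% glucose (CLSI), run only for compounds that gave an inhibition zone in disc assay. Compounds in DMSO, 3.125–400 µg/ml in agar. Final inoculum 10^4 CFU/ml. […] Fluconazole and DMSO controls included.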

Bacillus subtilis [6] = experiment: Antibacterial activity against Bacillus subtilis ATCC 6633 after 18 hrs by serial agar dilution method; type: functional; settings: ATCC 6633, 18 h; in short: as §1
Staphylococcus aureus [7] = experiment: Antibacterial activity against Staphylococcus aureus ATCC 25923 after 18 hrs by serial agar dilution method; type: functional; settings: ATCC 25923, 18 h; in short: as §1
[8] = system: Staphylococcus epidermidis; experiment: Antibacterial activity against Staphylococcus epidermidis ATCC 12228 after 18 hrs by serial agar dilution method; type: functional; settings: ATCC 12228, 18 h; in short: as §1
Staphylococcus aureus [9] = experiment: Antibacterial activity against Staphylococcus aureus ATCC 6538 at 400 ug/disc after 18 hrs by disc diffusion assay; type: functional; settings: ATCC 6538, 18 h, read-out: IZ; in short: as §2
[10] = system: Staphylococcus epidermidis; experiment: Antibacterial activity against Staphylococcus epidermidis ATCC 12228 at 400 ug/disc after 18 hrs by disc diffusion assay; type: functional; settings: ATCC 12228, 18 h, read-out: IZ; in short: as §2
Candida parapsilosis [11] = experiment: Antifungal activity against Candida parapsilosis ATCC 22019 at 400 ug/disc after 24 hrs by disc diffusion assay; type: functional; settings: Lodderomyces parapsilosis, ATCC 22019, 24 h; read-out: IZ
In short: (§4)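 Disc diffusion on RPMI agar with 2% glucose per CLSI guidelines. Discs 9 mm filter paper, loaded from ethanol solution with 400 µg compound, dried before placing on the agar. Inhibition zone diameter read after incubation at 35 °C. Fluconazole control at 25 µg per disc.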

Candida albicans [12] = experiment: Antifungal activity against Candida albicans ATCC 90028 at 400 ug/disc after 24 hrs by disc diffusion assay; type: functional; settings: ATCC 90028, 24 h, read-out: IZ; in short: as §4
Staphylococcus aureus [13] = experiment: Antibacterial activity against Staphylococcus aureus ATCC 6538 after 18 hrs by serial agar dilution method; type: functional; settings: ATCC 6538, 18 h; in short: as §1
Micrococcus luteus [14] = experiment: Antibacterial activity against Micrococcus luteus ATCC 9341 at 400 ug/disc after 18 hrs by disc diffusion assay; type: functional; settings: ATCC 9341, 18 h, read-out: IZ; in short: as §2
Bacillus subtilis [15] = experiment: Antibacterial activity against Bacillus subtilis ATCC 6633 at 400 ug/disc after 18 hrs by disc diffusion assay; type: functional; settings: ATCC 6633, 18 h, read-out: IZ; in short: as §2
Micrococcus luteus [16] = experiment: Antibacterial activity against Micrococcus luteus ATCC 9341 after 18 hrs by serial agar dilution method; type: functional; settings: ATCC 9341, 18 h; in short: as §1
[17] = system: Bordetella bronchiseptica; experiment: Antibacterial activity against Bordetella bronchiseptica ATCC 4617 at 400 ug/disc after 18 hrs by disc diffusion assay; type: functional, organism-based; in short: as §2
Escherichia coli [18] = experiment: Antibacterial activity against Escherichia coli NCTC 8196 at 400 ug/disc after 18 hrs by disc diffusion assay; type: functional, organism-based; in short: as §2
Escherichia coli [19] = experiment: Antibacterial activity against Escherichia coli ATCC 10538 at 400 ug/disc after 18 hrs by disc diffusion assay; type: functional, organism-based; in short: as §2
Enterococcus hirae [20] = experiment: Antibacterial activity against Enterococcus hirae ATCC 10541 after 18 hrs by serial agar dilution method; type: functional; settings: ATCC 10541, 18 h
In short: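 Twofold serial agar dilution MIC in Mueller–Hinton II agar (CLSI), run only for compounds that gave an inhibition zone in disc assay. DMSO solutions tested at 3.125–400 µg/ml in agar. Final inoculum 10^5 CFU/ml. Read after 18 h at 35 °C. DMSO control included.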

Proteus vulgaris = experiment: Antibacterial activity against Proteus vulgaris NCTC 4635 at 400 ug/disc after 18 hrs by disc diffusion assay; type: functional, organism-based; in short: as §2
Micrococcus luteus [21] = experiment: Antibacterial activity against Micrococcus luteus ATCC 10240 at 400 ug/disc after 18 hrs by disc diffusion assay; type: functional; settings: ATCC 10240, 18 h, read-out: IZ; in short: as §2
Enterococcus hirae [22] = experiment: Antibacterial activity against Enterococcus hirae ATCC 10541 at 400 ug/disc after 18 hrs by disc diffusion assay; type: functional; settings: ATCC 10541, 18 h, read-out: IZ; in short: as §2
Bacillus cereus [23] = experiment: Antibacterial activity against Bacillus cereus ATCC 11778 after 18 hrs by serial agar dilution method; type: functional; settings: ATCC 11778, 18 h; in short: as §1
Candida parapsilosis [24] = experiment: Antifungal activity against Candida parapsilosis ATCC 22019 after 24 hrs by serial agar dilution method; type: functional; settings: Lodderomyces parapsilosis, ATCC 22019, 24 h
In short: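 Twofold serial agar dilution per CLSI on RPMI agar with 2% glucose. Agents were dissolved in DMSO and tested at 3.125–400 µg/ml in the solid medium, with a DMSO control. Final inoculum was 10^4 CFU/mL.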

Staphylococcus aureus [25] = experiment: Antibacterial activity against Staphylococcus aureus ATCC 29213 after 18 hrs by serial agar dilution method; type: functional; settings: ATCC 29213, 18 h; in short: as §1
Staphylococcus aureus [26] = experiment: Antibacterial activity against Staphylococcus aureus ATCC 25923 at 400 ug/disc after 18 hrs by disc diffusion assay; type: functional; settings: ATCC 25923, 18 h, read-out: IZ; in short: as §2
Candida albicans [27] = experiment: Antifungal activity against Candida albicans ATCC 90028 after 24 hrs by serial agar dilution method; type: functional; settings: ATCC 90028, 24 h; in short: as §3
Escherichia coli [28] = experiment: Antibacterial activity against Escherichia coli ATCC 25922 at 400 ug/disc after 18 hrs by disc diffusion assay; type: functional, organism-based; in short: as §2
Pseudomonas aeruginosa [29] = experiment: Antibacterial activity against Pseudomonas aeruginosa ATCC 15442 at 400 ug/disc after 18 hrs by disc diffusion assay; type: functional, organism-based; in short: as §2
Bacillus cereus [30] = experiment: Antibacterial activity against Bacillus cereus ATCC 11778 at 400 ug/disc after 18 hrs by disc diffusion assay; type: functional; settings: ATCC 11778, 18 h, read-out: IZ; in short: as §2
Candida albicans [31] = experiment: Antifungal activity against Candida albicans ATCC 10231 at 400 ug/disc after 24 hrs by disc diffusion assay; type: functional; settings: ATCC 10231, 24 h, read-out: IZ; in short: as §4
Staphylococcus aureus [32] = experiment: Antibacterial activity against Staphylococcus aureus ATCC 29213 at 400 ug/disc after 18 hrs by disc diffusion assay; type: functional; settings: ATCC 29213, 18 h, read-out: IZ; in short: as §2
Micrococcus luteus [33] = experiment: Antibacterial activity against Micrococcus luteus ATCC 10240 after 18 hrs by serial agar dilution method; type: functional; settings: ATCC 10240, 18 h; in short: as §1
Candida albicans [34] = experiment: Antifungal activity against Candida albicans ATCC 10231 at 25 ug/disc after 24 hrs by disc diffusion assay; type: functional; settings: ATCC 10231, 24 h, read-out: IZ
In short: (§5)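 Disc diffusion per CLSI on RPMI agar with 2% glucose. Sterile 9 mm filter-paper discs were loaded at 25 µg per disc, dried, and placed on the agar surface. Plates were incubated at 35 °C, and the diameter of the growth-inhibition zone was read.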

Candida albicans [35] = experiment: Antifungal activity against Candida albicans ATCC 90028 at 25 ug/disc after 24 hrs by disc diffusion assay; type: functional; settings: ATCC 90028, 24 h, read-out: IZ; in short: as §5
Candida parapsilosis [36] = experiment: Antifungal activity against Candida parapsilosis ATCC 22019 at 25 ug/disc after 24 hrs by disc diffusion assay; type: functional; settings: Lodderomyces parapsilosis, ATCC 22019, 24 h; read-out: IZ; in short: as §5

SMILES: CC[C@@]1([C@@H]2O[C@@H]([C@H]3O[C@@](O)(CO)[C@H](C)C[C@@H]3C)C[C@@H]2C)CC[C@H]([C@]2(C)CC[C@]3(C[C@H](O)[C@@H](C)[C@@H]([C@@H](C)[C@@H](OC)[C@H](C)C(=O)OCCN4CCOCC4)O3)O2)O1
- MIC (Staphylococcus aureus [1]): 12.5 µg/mL (≈ 15.9 µM)
- Activity (Pseudomonas aeruginosa [2]): inactive
- zone of inhibition at 400 µg/disc (Staphylococcus aureus [3]): 23 mm
- Activity (Pseudomonas aeruginosa [4]): inactive
- MIC (Candida albicans [5]): 200 µg/mL (≈ 255 µM)
- MIC (Bacillus subtilis [6]): 6.25 µg/mL (≈ 7.97 µM)
- MIC (Staphylococcus aureus [7]): 6.25 µg/mL (≈ 7.97 µM)
- MIC [8]: 12.5 µg/mL (≈ 15.9 µM)
- zone of inhibition at 400 µg/disc (Staphylococcus aureus [9]): 23 mm
- zone of inhibition at 400 µg/disc [10]: 24 mm
- zone of inhibition at 400 µg/disc (Candida parapsilosis [11]): 14 mm
- zone of inhibition at 400 µg/disc (Candida albicans [12]): 17 mm
- MIC (Staphylococcus aureus [13]): 12.5 µg/mL (≈ 15.9 µM)
- zone of inhibition at 400 µg/disc (Micrococcus luteus [14]): 22 mm
- zone of inhibition at 400 µg/disc (Bacillus subtilis [15]): 27 mm
- MIC (Micrococcus luteus [16]): 25 µg/mL (≈ 31.9 µM)
- Activity [17]: inactive
- Activity (Escherichia coli [18]): inactive
- Activity (Escherichia coli [19]): inactive
- MIC (Enterococcus hirae [20]): 50 µg/mL (≈ 63.8 µM)
- Activity (Proteus vulgaris): inactive
- zone of inhibition at 400 µg/disc (Micrococcus luteus [21]): 18 mm
- zone of inhibition at 400 µg/disc (Enterococcus hirae [22]): 13 mm
- MIC (Bacillus cereus [23]): 6.25 µg/mL (≈ 7.97 µM)
- MIC (Candida parapsilosis [24]): 400 µg/mL (≈ 510 µM)
- MIC (Staphylococcus aureus [25]): 6.25 µg/mL (≈ 7.97 µM)
- zone of inhibition at 400 µg/disc (Staphylococcus aureus [26]): 20 mm
- MIC (Candida albicans [27]): 200 µg/mL (≈ 255 µM)
- Activity (Escherichia coli [28]): inactive
- Activity (Pseudomonas aeruginosa [29]): inactive
- zone of inhibition at 400 µg/disc (Bacillus cereus [30]): 25 mm
- zone of inhibition at 400 µg/disc (Candida albicans [31]): 18 mm
- zone of inhibition at 400 µg/disc (Staphylococcus aureus [32]): 25 mm
- MIC (Micrococcus luteus [33]): 12.5 µg/mL (≈ 15.9 µM)

SMILES: OC(Cn1cncn1)(Cn1cncn1)c1ccc(F)cc1F [FLUCONAZOLE]
- zone of inhibition at 25 µg/disc (Candida albicans [34]): 22 mm
- zone of inhibition at 25 µg/disc (Candida albicans [35]): 32 mm
- MIC (Candida parapsilosis [24]): 2 µg/mL (≈ 6.53 µM)
- zone of inhibition at 25 µg/disc (Candida parapsilosis [36]): 22 mm
